Values joined by “and” are separate entries in the source; they are usually repeats but may differ in a detail not shown here. Equal entries are not always repeated.

The values that follow come from ChEMBL document CHEMBL1124913, “Aqua[1-(2,6-dichloro-4-hydroxyphenyl)-2- phenylethylenediamine](sulfato)platinum-(II) complexes with variable substituents in the 2-phenyl ring. 1. Synthesis and antitumor and estrogenic properties” (J Med Chem, 1990).

In test [1] the test system is Mus musculus. The test is described as follows: Ratio of median survival time of tested group to that of control group of animals was reported at a concentration of 20 uM/Kg. In kind it is functional, organism-based. In outline:
(§1)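 P388 leukemia was passaged in female DBA/2 mice. Female CDF1 mice (18–22 g) received 1×10^6 cells ip in PBS on day 0. Groups of six (ten for solvent control) were dosed ip with aqueous solutions on days 1, 5 and 9. Median survival time = X + Y/2, with X and Y the first days reaching N/2 and N/2 + 1 deaths. %T/C = treated/control median survival ×100.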

Test [2] has as its system P388. In words: In vivo for antitumor effect on P388 Leukemia of the CDF1 and median survival time of the animals in days was reported at a concentration of 20 uM/Kg. To be noted: Mus musculus. In kind it is functional, organism-based. The method, boiled down:
as §1

For test [3], the system named is P388. The test is described as follows: In vivo for antitumor effect on P388 Leukemia of the CDF1 mouse at dose 40 uM/kg administered intraperitoneally. It is filed as functional, organism-based. In outline: as §1
The test system of test [4] is P388. In words: In vivo for antitumor effect on P388 Leukemia of the CDF1 and median survival time of the animals in days was reported at a concentration of 40 uM/Kg. In kind it is functional, organism-based. The following applies: Mus musculus. The method, boiled down: as §1
Test [5] has as its system Mus musculus. The test is described as follows: Ratio of median survival time of tested group to that of control group of animals was reported at a concentration of 10 uM/Kg. In kind it is functional, organism-based. The method, boiled down: as §1
Test [6] relates to P388. The test is described as follows: In vivo for antitumor effect on P388 Leukemia of the CDF1 mouse at dose 20 uM/kg administered intraperitoneally. In kind it is functional, organism-based. In outline:
as §1

The target in test [7] is T1, Estrogen receptor (Mus musculus) (UniProt O08537+P19785). The test is described as follows: Administered subcutaneously on three consecutive days at a dose of 1000 uM /Kg. It is filed as functional. The method, boiled down: (§2)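 Immature female NMRI mice, 19 days old, in groups of six. Compounds were dissolved in water and given as 0.1 mL sc on days 1, 2 and 3; controls got vehicle and standards got estrone 0.4 μg. Animals were killed 24 h after the last dose. Uteri were fixed in Bouin solution, dried at 100 °C for 18 h and weighed. E = [uterine dry weight (mg)/body weight (g)]100, and estrogenic effect = (E_T − E_V)/(E_S − E_V)100.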

Test [8] addresses T1, Estrogen receptor (Mus musculus). The test is described as follows: (§3) Administered subcutaneously on three consecutive days at a dose of 100 uM /Kg. It is filed as functional. In outline: as §2
Test [9] relates to Mus musculus. In words: Ratio of median survival time of tested group to that of control group of animals was reported at a concentration of 40 uM/Kg. In kind it is functional, organism-based. The method, boiled down: as §1
For test [10], the system named is P388. In words: In vivo for antitumor effect on P388 Leukemia of the CDF1 and median survival time of the animals in days was reported at a concentration of 10 uM/Kg. In kind it is functional, organism-based. To be noted: Mus musculus. In outline:
as §1

Test [11] has as its target T1, Estrogen receptor (Mus musculus). In words: (§4) Administered subcutaneously on three consecutive days at a dose of 10 uM /Kg. In kind it is functional. The method, boiled down:
as §2

Test [12] has the same target. The description is as §4. It is filed as functional. In outline: as §2
The source holds these as a separate data set.

Test [13] deals with P388. The test is described as follows: In vivo antitumor effect on P388 Leukemia in CDF1 mice, median survival time in days at 10 uM/kg. It is filed as functional, organism-based. The following applies: Mus musculus. The method, boiled down:
as §1

Test [14] concerns P388. The test is described as follows: In vivo for antitumor effect on P388 Leukemia of the CDF1, and median survival time of the animals in days was reported at a concentration of 40 uM/Kg. It is filed as functional, organism-based. To be noted: Mus musculus. The method, boiled down: as §1
In test [15] the target is T1, Estrogen receptor (Mus musculus). Described as §3. It is filed as functional. The method, boiled down:
as §2
The source holds these as a separate data set.

The subject of test [16] is P388. The test is described as follows: In vivo for antitumor effect on P388 Leukemia of the CDF1 mouse at dose 10 uM/kg administered intraperitoneally. It is filed as functional, organism-based. In outline: as §1
The target of test [17] is T1, Estrogen receptor (Mus musculus). In words: Administered subcutaneously on three consecutive days at a dose of 1000 uM /Kg. In kind it is functional. In outline:
as §2

Test [18] shares this target. The test is described as follows: Estrogenic effect on subcutaneous 100 uM/kg dose for 3 days. It is filed as functional. The method, boiled down: as §2
Test [19] has the same target. The test is described as follows: Estrogenic effect on subcutaneous 1000 umol/kg dose for 3 days. In kind it is functional. In outline: as §2
For test [20] the target is unchanged. The test is described as follows: Estrogenic effect on subcutaneous 10 uM/kg dose for 3 days. In kind it is functional. In outline: as §2
Test [21] concerns P388. In words: In vivo antitumor effect on P388 Leukemia in CDF1 mice, median survival time in days at 20 umol/kg. In kind it is functional, organism-based. To be noted: Mus musculus. The method, boiled down:
as §1

Test [22] concerns Mus musculus. In words: Ratio of median survival time of tested group to control group at 5 umol/kg. It is filed as functional, organism-based. In outline: as §1
In test [23] the test system is P388. In words: In vivo antitumor effect on P388 Leukemia in CDF1 mice at 5 umol/kg intraperitoneal dose. In kind it is functional, organism-based. The following applies: Mus musculus. The method, boiled down:
as §1

The subject of test [24] is P388. The test is described as follows: In vivo antitumor effect on P388 Leukemia in CDF1 mice, median survival time in days at 5 umol/kg. In kind it is functional, organism-based. The following applies: Mus musculus. In outline:
as §1

For orientation: T/C means the ratio of treated to control. “Aqua [threo-1-(-2-fluoro-4-hydroxyhenyl)-2-(2,6-dichloro-4-hydroxyphenyl) ethylenediamine](sulfato) platinum (II)”: the T/C in the test on Mus musculus [1] is 166% and 155%; with Mus musculus [5] it was 155% and 133%; in the test on Mus musculus [9], 172% and 155%. The MST in the test on P388 [2] is 15 and 14; in the test with P388 [4] it was 15.5 and 14; in the test on P388 [10], 14 and 12. Moreover, the T-C in the test on P388 [3] is -3.8 g and -2.4 g; with P388 [6] it was -2.2 g and -1.2 g. In addition, the Estrogenic effect in test [7] was 20 and 52; in test [8], 11 and 13; in test [11], 9 and 11; in test [12], 1% and 0%.

With “Aqua[erythro-1-(-3-hydroxyhenyl)-2-(2,6-dichloro-4-hydroxyphenyl) ethylenediamine](sulfato) platinum (II)(erythro-4-Ptso4)”, the T/C is 161% and 169% with Mus musculus [1]; 156% and 163% in the test on Mus musculus [5]. For the same substance, the MST with P388 [2] is 14.5 and 13.5; with P388 [13], 13; in the test on P388 [4], 15.5; in the test with P388 [14], 8; in the test on P388 [10] it was 14. Also, the T-C in the test with P388 [3] was -4.6 g and -2.6 g; in the test with P388 [6] it was -1.7 g and -1.9 g; with P388 [16] it was -0.9 g and -1.5 g. Also, the Estrogenic effect is 0% in test [15]; 19 and 32 in [7]; 0% in [12]; 0% in test [17].

Take “Aqua[threo-1-(-2-chloro-4-hydroxyhenyl)-2-(2,6-dichloro-4-hydroxyphenyl) ethylenediamine](sulfato) platinum (II)(threo-9-Ptso4)”: the T/C in the test on Mus musculus [1] is 155% and 144%; in the test on Mus musculus [9], 161% and 155%. Further, the MST in the test with P388 [2] turned out to be 13; in the test with P388 [13] it was 14; in the test on P388 [4] it was 14; in the test on P388 [14], 14.5; in the test with P388 [21], 14; in the test with P388 [10], 11.5. Further, the Estrogenic effect in [18] was 14%; in test [19] it was 35%; in test [20] it was 10%; in [15], 141%; in test [7], 86 and 91; in test [8] it was 21 and 22. The Estrogenic effect is 9 and 11 in [11]; 39% in test [12]; 117% in test [17]. For the same substance, the T-C in the test on P388 [3] is -2.9 g and -1.9 g; in the test with P388 [6], -1.8 g and -1.2 g; in the test on P388 [16], -1.8 g and -2.4 g.

On to CISPLATIN, for which the T/C with Mus musculus [22] is 238%. For the same substance, the T-C in the test on P388 [23] is -3.8 g. Moreover, the MST in the test on P388 [24] came out at 19.
